Data taken from ChEMBL document CHEMBL1148322, “Synthesis and quantitative structure-activity relationship of hydrazones of N-amino-N'-hydroxyguanidine as electron acceptors for xanthine oxidase” (J Med Chem, 2004).

Target: Xanthine dehydrogenase/oxidase (Bos taurus, UniProt P80457)
Assay: Electron acceptor activity on bovine milk xanthine oxidase using xanthine as reducing substrate
Details: cattle
Outline: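 Run anaerobically at 25 °C in a sealed cuvette with 25 mM Tris-HCl, 1 mM EDTA, pH 7.5. All solutions were argon-gassed for at least 10 min, and the reaction was started by injecting milk xanthine oxidase. Readings from anaerobic controls lacking the acceptor were subtracted. Uric acid formation was read as the increase in absorbance at 295 nm (ε 12.4 mmol⁻¹ cm⁻¹), expressed per min per unit enzyme, as the mean of three determinations.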

Xanthine dehydrogenase/oxidase, sequence (P80457 whole entry): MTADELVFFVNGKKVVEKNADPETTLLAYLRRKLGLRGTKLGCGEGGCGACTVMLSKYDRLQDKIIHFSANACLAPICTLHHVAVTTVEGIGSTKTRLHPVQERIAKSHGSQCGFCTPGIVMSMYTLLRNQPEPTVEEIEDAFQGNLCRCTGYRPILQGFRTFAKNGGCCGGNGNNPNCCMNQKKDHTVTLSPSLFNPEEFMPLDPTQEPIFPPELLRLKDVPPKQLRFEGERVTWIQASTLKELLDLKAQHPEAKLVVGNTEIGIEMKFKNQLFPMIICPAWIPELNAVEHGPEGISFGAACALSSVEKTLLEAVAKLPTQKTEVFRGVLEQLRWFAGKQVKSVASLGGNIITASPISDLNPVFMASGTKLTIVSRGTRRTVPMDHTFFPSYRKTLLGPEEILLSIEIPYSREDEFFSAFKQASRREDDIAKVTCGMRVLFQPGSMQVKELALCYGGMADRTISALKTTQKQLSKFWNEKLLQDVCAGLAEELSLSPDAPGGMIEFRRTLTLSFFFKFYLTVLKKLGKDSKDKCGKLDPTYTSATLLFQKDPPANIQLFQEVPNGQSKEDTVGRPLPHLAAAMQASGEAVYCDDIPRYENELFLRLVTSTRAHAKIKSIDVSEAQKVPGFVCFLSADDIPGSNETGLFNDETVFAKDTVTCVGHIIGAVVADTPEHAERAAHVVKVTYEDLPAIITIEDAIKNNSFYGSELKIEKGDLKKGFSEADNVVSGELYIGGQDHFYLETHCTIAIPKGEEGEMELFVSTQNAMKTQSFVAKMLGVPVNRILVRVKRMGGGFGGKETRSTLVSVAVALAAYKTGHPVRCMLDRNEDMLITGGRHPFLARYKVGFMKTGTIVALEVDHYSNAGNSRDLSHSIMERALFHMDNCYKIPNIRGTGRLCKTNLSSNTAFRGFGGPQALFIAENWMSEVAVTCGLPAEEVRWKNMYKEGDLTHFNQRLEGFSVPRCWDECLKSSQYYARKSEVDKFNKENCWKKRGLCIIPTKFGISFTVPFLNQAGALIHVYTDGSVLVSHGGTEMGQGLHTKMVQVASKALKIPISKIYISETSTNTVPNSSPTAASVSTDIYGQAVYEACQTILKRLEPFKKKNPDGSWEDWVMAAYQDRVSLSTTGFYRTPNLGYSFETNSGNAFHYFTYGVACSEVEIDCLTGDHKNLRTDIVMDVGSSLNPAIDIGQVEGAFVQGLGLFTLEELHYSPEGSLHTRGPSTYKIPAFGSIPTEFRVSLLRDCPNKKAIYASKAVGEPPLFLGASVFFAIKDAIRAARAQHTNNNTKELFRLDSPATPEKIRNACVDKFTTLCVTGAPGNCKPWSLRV

| Structure (SMILES) | Acceptor activity |
| --- | --- |
| COc1ccc([N+](=O)[O-])c(/C=N/NC(=N)NO)c1OC | 22 |
| COc1cc(Br)cc(/C=N/NC(=N)NO)c1O | 72.4 |
| N=C(NO)N/N=C/c1ccc([N+](=O)[O-])cc1[N+](=O)[O-] | 295.7 |
| COc1cc(OC)c(OC)cc1/C=N/N=C(\N)NO | 29.7 |
| COc1ccccc1/C=N/N=C(\N)NO | 59.7 |
| N/C(=N\O)N/N=C/c1ccccc1O | 33.8 |
| COc1cc(/C=N/N=C(\N)NO)cc(OC)c1OC | 54.6 |
| COc1cc([N+](=O)[O-])c(/C=N/NC(=N)NO)c(Cl)c1OC | 48.8 |
| N/C(=N\O)N/N=C/c1cccc([N+](=O)[O-])c1 | 24.4 |
| N=C(NO)N/N=C/c1c(Cl)ccc(Cl)c1[N+](=O)[O-] | 68.3 |
| COc1cc([N+](=O)[O-])c([N+](=O)[O-])c(/C=N/NC(=N)NO)c1OC | 52.9 |
| N=C(NO)N/N=C/c1c(Cl)cccc1[N+](=O)[O-] | 44 |
| COc1cc(OC)c(/C=N/N=C(\N)NO)c(OC)c1 | 10.8 |
| N/C(=N\O)N/N=C/c1ccc(Cl)c([N+](=O)[O-])c1 | 42.1 |
| N=C(NO)N/N=C/c1c([N+](=O)[O-])cccc1[N+](=O)[O-] | 154.5 |
| COc1ccc(/C=N/NC(=N)NO)c(Cl)c1OC | 155.6 |
| N/C(=N\O)N/N=C/c1ccc(O)c(O)c1O | 40.5 |
| N=C(NO)N/N=C/c1cc(O)ccc1[N+](=O)[O-] | 31.5 |
| COc1cc(/C=N/NC(=N)NO)c(Br)c(OC)c1OC | 119.5 |
| COc1cc([N+](=O)[O-])cc(/C=N/NC(=N)NO)c1OC | 0.8 |
| COc1ccc(OC)c(/C=N/N=C(\N)NO)c1 | 42.3 |
| COc1ccc(/C=N/N=C(\N)NO)c(OC)c1OC | 81.5 |
| COc1cc(OC)c(/C=N/NC(=N)NO)cc1Br | 16.3 |
| COc1cc(O)c(/C=N/N=C(\N)NO)c(OC)c1 | 101.7 |
| N=C(NO)N/N=C/c1c(Cl)ccc([N+](=O)[O-])c1[N+](=O)[O-] | 216.3 |
| COc1ccc(OC)c([N+](=O)[O-])c1/C=N/NC(=N)NO | 47.3 |
| N/C(=N\O)N/N=C/c1cccc(F)c1 | 56.2 |
| N=C(NO)N/N=C/c1cc([N+](=O)[O-])ccc1O | 25.8 |

Further lines, results first:

| Acceptor activity | Structure (SMILES) |
| --- | --- |
| 45.5 | COc1cccc(/C=N/NC(=N)NO)c1O |
| 56.4 | N=C(NO)N/N=C/c1ccccc1[N+](=O)[O-] |
| 43.2 | N=C(NO)N/N=C/c1ccc(F)cc1 |
| 72.9 | N=C(NO)N/N=C/c1ccccc1Br |
| 44.7 | N=C(NO)N/N=C/c1cccc2c1OCO2 |
| 35 | N=C(NO)N/N=C/c1ccc(Br)c([N+](=O)[O-])c1 |
| 35.6 | COc1ccc(/C=N/NC(=N)NO)cc1Br |
| 57.9 | N=C(NO)N/N=C/c1ccc(Cl)cc1 |
| 45.4 | N=C(NO)N/N=C/c1cccc(Cl)c1 |
| 64.2 | N=C(NO)N/N=C/c1ccc(O)cc1 |
| 30.7 | COc1cc(/C=N/NC(=N)NO)cc(OC)c1 |
| 90.2 | N=C(NO)N/N=C/c1ccccc1Cl |
| 49.6 | N=C(NO)N/N=C/c1ccccc1F |
| 43.7 | N=C(NO)N/N=C/c1cccc(O)c1O |
| 50.9 | COc1ccc(/C=N/NC(=N)NO)cc1 |
| 41 | CN(C)c1ccc(/C=N/NC(=N)NO)cc1 |
| 62.1 | CCN(CC)c1ccc(/C=N/NC(=N)NO)cc1 |
| 94.2 | N=C(NO)N/N=C/c1ccc([N+](=O)[O-])cc1 |
| 72.9 | N=C(NO)N/N=C/c1ccc(O)cc1O |
| 13.2 | COc1cccc(OC)c1/C=N/NC(=N)NO |
| 55 | COc1cccc(/C=N/NC(=N)NO)c1 |
| 68.9 | COc1ccc(/C=N/NC(=N)NO)cc1O |
| 82.1 | N=C(NO)N/N=C/c1ccc(Br)cc1 |
